Converted amounts (≈) assume the structure as drawn.
Key:
Staphylococcus aureus [1] = assay: Antimicrobial activity against Staphylococcus aureus C622 by broth microdilution method; type: functional
Summary of the method: (§1)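 Preliminary MIC screen by twofold serial broth microdilution in Mueller-Hinton broth, 0.5% DMSO final, with a DMSO-only control. Overnight mid-log cultures were diluted 100-fold, grown 4 h, then diluted 10−6 and added to wells. Plates were incubated overnight and growth read visually. Inhibition was defined as growth ≤ half of control. Three replicates per strain.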

Bacillus subtilis = assay: Antimicrobial activity against Bacillus subtilis C971 by broth microdilution method; type: functional
Summary of the method: (§2)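 Preliminary screen by broth microdilution. Jadomycins dissolved in 100% DMSO and diluted to a 2.56 mg ml−1 working stock in 5% DMSO. First well held 0.5% DMSO final, followed by twofold serial dilutions in broth. A DMSO-only control was included. Strains were grown in Mueller-Hinton broth to mid-log, diluted 100-fold, incubated 4 h, then diluted 10−6. Plates were incubated overnight and growth was read visually. MIC defined as growth ≤ half of control. Three replicates.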

Staphylococcus aureus [2] = assay: Antimicrobial activity against methicillin-resistant Staphylococcus aureus C623 by broth microdilution method; type: functional; summary of the method: as §1
[3] = system: Staphylococcus epidermidis; assay: Antimicrobial activity against Staphylococcus epidermidis C960 by broth microdilution method; type: functional; summary of the method: as §2
Staphylococcus aureus [4] = assay: Antimicrobial activity against methicillin-resistant Staphylococcus aureus C623 by CLSI method; type: functional
Summary of the method: (§3)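 MIC by CLSI broth microdilution in cation-adjusted Mueller-Hinton broth at 5 × 10^5 CFU ml−1 final (5 × 10^4 CFU/well).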

Staphylococcus aureus [5] = assay: Antimicrobial activity against Staphylococcus aureus Becker CP8 by broth microdilution method; type: functional; summary of the method: as §1
Pseudomonas aeruginosa [6] = assay: Antimicrobial activity against Pseudomonas aeruginosa H187 by broth microdilution method; type: functional; summary of the method: as §2
Enterococcus faecalis = assay: Antimicrobial activity against Enterococcus faecalis C625 by broth microdilution method; type: functional; summary of the method: as §2
Staphylococcus aureus [7] = assay: Antimicrobial activity against Staphylococcus aureus 305 by broth microdilution method; type: functional; summary of the method: as §1
Pseudomonas aeruginosa [8] = assay: Antimicrobial activity against Pseudomonas aeruginosa H188 by broth microdilution method; type: functional; summary of the method: as §2
[9] = system: Staphylococcus epidermidis; assay: Antimicrobial activity against Staphylococcus epidermidis isolate C621 by broth microdilution method; type: functional; summary of the method: as §2
Staphylococcus aureus [10] = assay: Antimicrobial activity against Staphylococcus aureus ATCC 55804 by broth microdilution method
[11] = system: Staphylococcus epidermidis; assay: Antimicrobial activity against Staphylococcus epidermidis C960 by CLSI method; type: functional
Staphylococcus aureus [12] = assay: Antimicrobial activity against Staphylococcus aureus 305 by CLSI method; type: functional; summary of the method: as §3

Compound	MIC (Staphylococcus aureus [1]) [µg/mL]	MIC (Bacillus subtilis) [µg/mL]	MIC (Staphylococcus aureus [2]) [µg/mL]	MIC [3] [µg/mL]	MIC (Staphylococcus aureus [4]) [µg/mL]	MIC (Staphylococcus aureus [5]) [µg/mL]	MIC (Pseudomonas aeruginosa [6]) [µg/mL]	MIC (Enterococcus faecalis) [µg/mL]	MIC (Staphylococcus aureus [7]) [µg/mL]	MIC (Pseudomonas aeruginosa [8]) [µg/mL]	MIC [9] [µg/mL]	MIC (Staphylococcus aureus [10]) [µg/mL]	MIC [11] [µg/mL]	MIC (Staphylococcus aureus [12]) [µg/mL]
Cc1cc(O)c2c(c1)[C@@H]1OC(=O)CN1C1=C2C(=O)c2cccc(O[C@H]3C[C@@H](O)[C@@H](O)[C@H](C)O3)c2C1=O [JADOMYCIN G]	64 (≈ 130 µM)	64 (≈ 130 µM)	32 (≈ 64.8 µM)	2 (≈ 4.05 µM)	> 128	32 (≈ 64.8 µM)	> 128	> 128	64 (≈ 130 µM)	> 128	8 (≈ 16.2 µM)	64 (≈ 130 µM)	32 (≈ 64.8 µM)	> 128
Cc1cc(O)c2c(c1)[C@@H]1OC(=O)[C@H](CC(C)C)N1C1=C2C(=O)c2cccc(O[C@H]3C[C@@H](O)[C@@H](O)[C@H](C)O3)c2C1=O [JADOMYCIN L]	< 1	16 (≈ 29.1 µM)	< 1	< 1	8 (≈ 14.6 µM)	8 (≈ 14.6 µM)	> 128	> 128	8 (≈ 14.6 µM)	> 128	4 (≈ 7.28 µM)	16 (≈ 29.1 µM)	0.5 (≈ 0.91 µM)	8 (≈ 14.6 µM)
Cc1cc(O)c2c(c1)[C@@H]1OC(=O)[C@H](CO)N1C1=C2C(=O)c2cccc(O[C@H]3C[C@@H](O)[C@@H](O)[C@H](C)O3)c2C1=O [JADOMYCIN S]	–	16 (≈ 30.6 µM)	–	1 (≈ 1.91 µM)	32 (≈ 61.1 µM)	8 (≈ 15.3 µM)	> 128	> 128	8 (≈ 15.3 µM)	> 128	4 (≈ 7.64 µM)	32 (≈ 61.1 µM)	0.5 (≈ 0.955 µM)	32 (≈ 61.1 µM)
CC[C@H]1OC(=O)[C@H](C)[C@@H](O[C@H]2C[C@@](C)(OC)[C@@H](O)[C@H](C)O2)[C@H](C)[C@@H](O[C@@H]2O[C@H](C)C[C@H](N(C)C)[C@H]2O)[C@](C)(O)C[C@@H](C)C(=O)[C@H](C)[C@@H](O)[C@]1(C)O [ERYTHROMYCIN]	< 1	< 0.125	> 128	< 0.125	–	< 0.25	> 2	1 (≈ 1.36 µM)	< 0.25	> 2	< 0.125	< 0.25	–	–
Cc1cc(O)c2c(c1)[C@@H]1OC(=O)[C@H]([C@H](C)O)N1C1=C2C(=O)c2cccc(O[C@H]3C[C@@H](O)[C@@H](O)[C@H](C)O3)c2C1=O [JADOMYCIN T]	8 (≈ 14.9 µM)	8 (≈ 14.9 µM)	8 (≈ 14.9 µM)	< 1	32 (≈ 59.5 µM)	4 (≈ 7.44 µM)	> 128	> 128	4 (≈ 7.44 µM)	> 128	2 (≈ 3.72 µM)	16 (≈ 29.8 µM)	1 (≈ 1.86 µM)	64 (≈ 119 µM)
CSCC[C@@H]1C(=O)O[C@H]2c3cc(C)cc(O)c3C3=C(C(=O)c4c(O[C@H]5C[C@@H](O)[C@@H](O)[C@H](C)O5)cccc4C3=O)N12 [JADOMYCIN DM]	2 (≈ 3.52 µM)	16 (≈ 28.2 µM)	4 (≈ 7.05 µM)	< 1	16 (≈ 28.2 µM)	16 (≈ 28.2 µM)	> 128	> 128	32 (≈ 56.4 µM)	> 128	2 (≈ 3.52 µM)	64 (≈ 113 µM)	2 (≈ 3.52 µM)	32 (≈ 56.4 µM)

Source: ChEMBL document CHEMBL1629640, “Antimicrobial activities of jadomycin B and structurally related analogues” (2009)
